Laboratory results: PubChem BioAssay AID821 (SRMLSC, 2007)
The source made the active and inactive calls.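 The calls were made as follows: active = compounds whose fitted half-maximal concentration for reducing fibroblast viability is 100 µM or lower; inactive = the rest.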

Experiment: LL 47 lung fibroblast growth inhibition, concentration-response, selectivity test for endothelial growth inhibitor program, cellular, luminescent ATP readout (AID 821);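 also: cells exposed to compound for 72 h at 37 °C; 100% = median of untreated cell-only wells and 0% = no luminescence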
Details: LL 47 lung fibroblast viability, ATP luminescence; at 20 µM (top of the series)
Summary of the method: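 Assay system: LL 47 human lung fibroblasts; Compound: dose series 0.039–20 µM final, 0.2% DMSO; Schedule: 72 h compound treatment at 37 °C after overnight attachment; Technique: CellTiter-Glo luminescence; Evaluation: percent viability relative to untreated wells, EC50 via 4-parameter fit.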

| SMILES | viability |
| --- | --- |
| COc1ccc(-n2c(SCC(=O)Nc3sc4c(c3C#N)CCCC4)nnc2-c2ccc(O)cc2)cc1 | 94.1% (inactive) |
| O=C(Nc1ccc2c(c1)OCO2)c1cc(C2CC2)on1 | 104% (inactive) |
| COc1ccc2[nH]cc(C(=O)CN3CCN(C4CCCCC4)CC3)c2c1 | 103% (inactive) |
| Cc1ccc(-n2c(Cc3cccs3)nnc2SCC(=O)Nc2ccc(F)c(F)c2)cc1 | 95.7% (inactive) |
| O=C(Nc1cccc(-c2nc3ncccc3o2)c1)c1cc2ccccc2o1 | 116% (inactive) |
| CC(Nc1nc(N2CCN(S(C)(=O)=O)CC2)nc2ccccc12)c1ccccc1 (stereo not drawn) | 92.9% (inactive) |
| Cc1cc(NC(=O)COC(=O)C(Nc2ccc(C(F)(F)F)cc2Cl)C(C)C)no1 (stereo not drawn) | 90.8% (inactive) |
| Cc1ccc(-n2nnnc2SCC(=O)Nc2ccc3c(c2)COC3=O)cc1C | 94.5% (inactive) |
| Cc1cc(S(=O)(=O)N2CCN(Cc3ccc4c(c3)OCO4)CC2)cc(C)c1N1CCCC1=O | 100% (inactive) |
| Cc1ccccc1N1C(=O)CC(Sc2nnc(-c3ccccc3)o2)C1=O (stereo not drawn) | 90.5% (inactive) |
| Cc1ccc(Cn2c(=S)[nH]c3ccc(N4CCOCC4)cc3c2=O)o1 | 85% (inactive) |
| O=C(Nc1cccnc1)c1ccc(Oc2ccccc2)cc1 | 85.3% (inactive) |
| CCCc1ccc(Oc2c(-c3ccc(O)c(C)c3O)n[nH]c2C)cc1 | 97.3% (inactive) |
| Cc1cc(C)n(CC(O)Cn2c3ccc(Br)cc3c3cc(Br)ccc32)c(=O)n1 (stereo not drawn) | 119% (inactive) |
| O=C1C2=C(NC(=S)NC2c2ccc(Cl)cc2)NC(c2ccc(Cl)cc2)N1c1ccc(Cl)cc1 (stereo not drawn) | 99.2% (inactive) |
| COC(=O)c1cc(COc2ccc3c(c2)oc(=O)c2ccccc23)c(C)o1 | 120% (inactive) |
| CCn1c(SCC(=O)Nc2ccc3c(c2)oc2ccccc23)nnc1-c1ccc(N)cc1 | 97.6% (inactive) |
| COc1ccc(CN2CCn3ncc(C(=O)Nc4cc(C)cc(C)c4)c3C2=O)cc1 | 105% (inactive) |
| CCC(C)[C@@H](NC(=O)OC(C)(C)C)c1nnc(S(=O)(=O)Cc2cccc(C)c2)o1 (stereo partly drawn) | 91.4% (inactive) |
| Cc1cc(C)n(-c2nc(SCC(=O)N3CCCC3)c3c4c(sc3n2)CCCC4)n1 | 113% (inactive) |
| CCOc1cc(/C=N\NC(=O)Cn2nc([N+](=O)[O-])cc2C)ccc1OCc1cccc2ccccc12 | 89.7% (inactive) |
| COc1ccc(Cc2nc(C(=O)Nc3ccc(Cl)cc3)cs2)cc1 | 84.3% (inactive) |
| CCCS(=O)(=O)N1CCC(C(=O)N2CCC3(CC2)OCCO3)CC1 | 97.5% (inactive) |
| Nc1c(C(=O)NCc2ccc(F)cc2)c2nc3ccccc3nc2n1CCCN1CCOCC1 | 85.7% (inactive) |

| SMILES | viability |
| --- | --- |
| CCCc1nc(SCC(=O)N2CCC(Cc3ccccc3)CC2)c2c(=O)n(C)c(=O)n(C)c2n1 | 106% (inactive) |
| CC(=O)n1cc(-c2ccncc2)c2ccccc21 | 98.4% (inactive) |
| Cc1cc(C(=O)OC(C)C(=O)Nc2cccc(S(=O)(=O)N3CCOCC3)c2)c(C)o1 (stereo not drawn) | 105% (inactive) |
| Cc1ccc2c(c1)c1c(n2CC(O)Cn2c(C)nc3ccccc32)/C(=N\O)CCC1 (stereo not drawn) | 89.6% (inactive) |
| COc1ccc(CCC(=O)N2CCN(C3CCCCC3)CC2)cc1 | 95.1% (inactive) |
| N#Cc1nc(COc2ccc(-c3ccccc3)cc2)oc1NCCCN1CCOCC1 | 91.9% (inactive) |
| Cc1sc2nc(SCC(=O)NCc3ccco3)n(CCc3ccccc3)c(=O)c2c1C | 121% (inactive) |
| CC(C)OC(=O)NCCOC(=O)Nc1cccc(Cl)c1 | 103% (inactive) |
| COC(=O)C1=C(C)N=c2s/c(=C3\C(=O)Nc4ccccc43)c(=O)n2C1c1ccccc1 (stereo not drawn) | 80.9% (inactive) |
| CCCOC(=O)c1ccc(Oc2cn[nH]c2-c2ccc(OCC)cc2O)cc1 | 98.4% (inactive) |
| COC(=O)CSc1nc2ccc(NC(=O)CSc3nnnn3Cc3ccccc3)cc2s1 | 108% (inactive) |
| CCOC(=O)c1c(NC(=O)C2COc3ccccc3O2)sc(C(C)=O)c1C (stereo not drawn) | 104% (inactive) |
| Cc1c(Cl)cccc1-c1ccc(/C=N/n2cnnc2)o1 | 98.9% (inactive) |
| Cc1ccc2c(c1)[nH]c1c(N3CCN(Cc4ccccc4)CC3)ncnc12 | 88.3% (inactive) |
| Cn1c(=O)c2c(ncn2CC(=O)Nc2nc(-c3ccccc3Cl)cs2)n(C)c1=O | 110% (inactive) |
| COc1ccc(-c2cn3c(C)c(C(=O)Nc4cccc(NC(C)=O)c4)sc3n2)cc1 | 109% (inactive) |
| CCOC(=O)c1ccc(NC(=O)CCc2nc(-c3ccc(C)cc3)no2)cc1 | 98.6% (inactive) |
| CC(C)(C)n1cnc2cc(NS(=O)(=O)c3ccccc3)ccc21 | 104% (inactive) |
| O/N=C1\CC/C(=N\O)c2nn(-c3ccccc3Cl)nc21 | 87.3% (inactive) |
| Cc1ccc(C(C)C)c(OCC(=O)Nc2ccc3c(c2)nc(CN2CCCC2)n3C)c1 | 91.9% (inactive) |
| CC1=C(SCCC#N)S/C(=C2\SC(C)=C(SCCC#N)S2)S1 | 112% (inactive) |
| Cc1cc(/C=C2\C(=N)N3C(SCc4ccccc4)=NSC3=NC2=O)c(C)n1Cc1ccccc1 | 92.2% (inactive) |
| Cc1ccc(C(=O)Nc2ncc(Cc3ccccc3)s2)o1 | 103% (inactive) |
| Cc1ccc2[nH]c3c(N4CCN(Cc5ccc6c(c5)OCO6)CC4)ncnc3c2c1 | 88.1% (inactive) |

| SMILES | viability |
| --- | --- |
| Clc1ccccc1-c1ccc(/C=N/n2cnnc2)o1 | 111% (inactive) |
| CCOC(=O)c1ccc2c(c1)NC(=O)C(N1CCN(c3ccc(OC)cc3)CC1)S2 (stereo not drawn) | 84.9% (inactive) |
| O=S(=O)(Nc1cccnc1)c1ccc(C2CCCCC2)cc1 | 100% (inactive) |
| C/C(=N\O)c1ccc2c3ccccc3n(C)c2c1 | 111% (inactive) |
| COc1ccc(-c2nnc(SCCc3ccccc3)n2N)cc1 | 113% (inactive) |
| Cc1nc(Nc2ccc3c(c2)OCCO3)c2nnn(Cc3ccccc3Cl)c2n1 | 102% (inactive) |
| O=Cc1ccc(Sc2nnc(-c3ccccc3)o2)c([N+](=O)[O-])c1 | 89.9% (inactive) |
| CC(C)COc1ccc2[nH]c3c(c2c1)CCCC3=O | 101% (inactive) |
| CCOC(=O)c1c(N)sc2c(OC)c(Br)ccc12 | 109% (inactive) |
| COc1ccc(Cl)cc1N1CCN(CCNC(=O)Nc2ccccc2C)CC1 | 101% (inactive) |
| O=C(NCc1ccc2c(c1)OCO2)C1CCC(CNS(=O)(=O)c2cccc3nsnc23)CC1 (stereo not drawn) | 106% (inactive) |
| CCOC(=O)c1c(NC(=O)COc2ncnc3sccc23)sc2c1CCC2 | 83.6% (inactive) |
| CC1(C)CSC(=S)N1S(=O)(=O)c1ccccc1 | 115% (inactive) |
| COc1ccc(NC(=O)CSc2nnc(CNC(=O)COc3ccc(Cl)cc3)o2)c(OC)c1 | 97% (inactive) |
| Cc1ccc(S(=O)(=O)c2c(C)nn(C(C)(C)C)c2OC(=O)c2ccco2)cc1 | 108% (inactive) |
| O=C(Nc1nnc(-c2ccc3c(c2)CCCC3)o1)c1ccc(Cl)cc1Cl | 95.8% (inactive) |
| CC1(C)Cc2c(C#N)c(N3CCN(C(=O)c4ccco4)CC3)nc(Cc3ccccc3)c2CO1 | 87.4% (inactive) |
| C=C(C)COc1ccc(-c2n[nH]c(C)c2-c2ccccc2OC)c(O)c1 | 90.3% (inactive) |
| CC(=O)Nc1ccc(S(=O)(=O)N2CCN(c3nc(NC4CCCC4)c4ccccc4n3)CC2)cc1 | 84.8% (inactive) |
| O=C(CSc1ncnc2c1oc1ccccc12)Nc1nc2ccccc2s1 | 105% (inactive) |
| Cc1cc(=O)[nH]c2ccc(Cl)cc12 | 102% (inactive) |
| Cc1ccc(Cn2nc(C)c(NC(=O)c3cc(-c4ccc5c(c4)OCO5)on3)c2C)cc1 | 106% (inactive) |
| OCCNc1nc2ccccc2n1-c1ncnc2sc3c(c12)CCC3 | 91.9% (inactive) |
| O=C(CCSc1ccc(Cl)cc1)N1CCN(c2ncccn2)CC1 | 96.4% (inactive) |

| SMILES | viability |
| --- | --- |
| Cn1c(=O)cc(SCC(=O)NCC2COc3ccccc3O2)c2ccccc21 (stereo not drawn) | 104% (inactive) |
| O=S1(=O)c2ccccc2N=NN1Cc1cc(Cl)cc(Cl)c1 | 84.5% (inactive) |
| CC1CCCC(NC(=O)C2CCN(S(=O)(=O)N3CCC4(CC3)OCCO4)CC2)C1C (stereo not drawn) | 100% (inactive) |
| Cn1cc(SCC(=O)Nc2nc3ccccc3s2)c2ccccc21 | 82.4% (inactive) |
| CCCc1c(C)c2cc(C)ccc2[nH]c1=O | 110% (inactive) |
| CCOC(=O)c1c(CN2CCN(c3ccccc3)CC2)oc2ccc(O)cc12 | 83.2% (inactive) |
| Cn1nc(C(C)(C)C)cc1C(=O)NCc1ccc(N2CCCC2=O)cc1 | 107% (inactive) |
| COc1cccc(-c2nnc(Nc3nc4c(F)cccc4s3)o2)c1 | 84.7% (inactive) |
| COc1ccc(N/N=C2/CCCCC2=O)cc1 | 123% (inactive) |
| Cn1c(=O)c2c(nc(Oc3ccc4c(c3)OCO4)n2Cc2ccc(Cl)cc2)n(C)c1=O | 87.5% (inactive) |
| CC1(c2ccccc2)CC(C)(C)N2C(=O)C3(C(C#N)=C(N)Oc4cc(O)ccc43)c3cccc1c32 (stereo not drawn) | 87.7% (inactive) |
| COCCCNC(=O)c1ccc2c(=O)n(Cc3ccc4c(c3)OCO4)c(=S)[nH]c2c1 | 106% (inactive) |
| c1ccc2c(c1)oc1c(NCCCN3CCOCC3)ncnc12 | 95.2% (inactive) |
| CC(/C=N/n1cnnc1)=C\c1ccccc1 | 109% (inactive) |
| Brc1ccccc1OCCCn1cnc2ccccc21 | 111% (inactive) |
| O=C(COC(=O)c1cccnc1Nc1cccc(C(F)(F)F)c1)NCc1ccc2c(c1)OCO2 | 130% (inactive) |
| CC1CCN(S(=O)(=O)c2ccc(NC(=O)Cn3nnc(-c4ccccc4F)n3)cc2)CC1 | 90.8% (inactive) |
| CC(=O)Oc1ccc(N2C(=O)C3C(C2=O)C2(C)C=CC3(C)O2)cc1 (stereo not drawn) | 103% (inactive) |
| Cc1cc(NC(=O)c2cccc(S(=O)(=O)N3CC(c4ccccc4)CC3=O)c2)no1 (stereo not drawn) | 98.4% (inactive) |
| Cc1c(CCOC(=O)C2C3CC4CC(C3)CC2C4)sc[n+]1CC(=O)c1ccc(Br)cc1 (stereo not drawn) | 93.4% (inactive) |
| Cc1ccc2c(c1)c1c(n2CC(O)Cn2c(C)nc3ccccc32)CCCC1 (stereo not drawn) | 95.1% (inactive) |
